Data set [1] can be described thus: Half life in Sprague-Dawley rat at 2.5 mg/kg, po by LC-MS/MS analysis. It counts as ADME, organism-based. The conditions noted are these: in vivo.
Data set [2] in a line: Intrinsic clearance in human liver microsomes at 1 uM after 5 to 60 mins in presence of NADPH by LC-MS/MS analysis. It counts as ADME, Microsome. To be noted: time 5-60 min, read-out: CLH.
Data set [3] is described as follows: Tmax in Sprague-Dawley rat brain at 3 mg/kg, po by LC-MS/MS analysis. Type of data set: ADME, organism-based. The procedure, abridged: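 Rats dosed orally at 3 mg/kg in 20% HP-β-CD. Brain concentrations were measured over a 6 h time course (0.5, 2, 6 h) alongside ex vivo GluN2B occupancy, n=2.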
Data set [4] can be described thus: Cmax in mouse at 2.5 mg/kg, po by LC-MS/MS analysis. The arrangement: route oral, dose 2.5 mg/kg. The conditions noted are these: in vivo. Type of data set: ADME, organism-based.
Data set [5] in a line: Ratio of Cmax in Sprague-Dawley rat at 100 mg/kg, po administered via gavage after 24 hrs using nanosuspension formulation by LC-MS/MS analysis to EC70 for ex vivo receptor occupancy at GluN2B in po dosed Sprague-Dawley rat assessed as 3-[3H] 1-(azetidin-1-yl)-2-[6-(4-fluoro-3-methyl-phenyl)pyrrolo[3,2-b]pyridin-1-yl]-ethanone labelling. It counts as ADME, organism-based.

Data set [6] is described as follows: Oral bioavailability in dog at 0.5 mg/kg by LC-MS/MS analysis. It counts as ADME, organism-based, Canis lupus familiaris. The conditions noted are these: in vivo.
A further data set concerns the target Cytochrome P450 2C9 (Homo sapiens, UniProt P11712). Kind of data set: Inhibition of CYP2C9 in human liver microsomes using tolbutamide as substrate measured after 15 mins by LC-MS/MS analysis. Type of data set: ADME. In short, it runs like this: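 Human liver microsomes incubated with isoform-specific probe substrates and the test compound at concentrations up to 20 µM. IC50 derived from inhibition of metabolite formation; mean of two independent experiments, with known specific inhibitors as positive controls.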

Data set [7] is described as follows: Ratio of Cmax in Sprague-Dawley rat at 125 mg/kg, po administered via gavage after 24 hrs using HPMC formulation by LC-MS/MS analysis to EC70 for ex vivo receptor occupancy at GluN2B in po dosed Sprague-Dawley rat assessed as 3-[3H] 1-(azetidin-1-yl)-2-[6-(4-fluoro-3-methyl-phenyl)pyrrolo[3,2-b]pyridin-1-yl]-ethanone labelling. Type of data set: ADME, organism-based.

Data set [8] can be described thus: Ex vivo receptor occupancy at GluN2B in Sprague-Dawley rat assessed as 3-[3H] 1-(azetidin-1-yl)-2-[6-(4-fluoro-3-methyl-phenyl)pyrrolo[3,2-b]pyridin-1-yl]-ethanone labelling at 3 mg/kg, po measured after 2 hrs by autoradiography. Type of data set: functional. The procedure, abridged:
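Rats dosed orally at 3 mg/kg in 20% HP-β-CD; brains taken at 0.5, 2 and 6 h. Ex vivo autoradiography of brain slices with the ³H pyrrolo[3,2-b]pyridine GluN2B tracer. Labelling expressed relative to matching brain areas of vehicle-treated animals; n=2, ± SEM.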

The nature of data set [9]: Tmax in Sprague-Dawley rat at 0.5 mg/kg, iv or 2.5 mg/kg, po using 1:1 PEG-400/water formulation by LC-MS/MS analysis. To be noted: in vivo. It counts as ADME, organism-based. In short, it runs like this: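 Rat PK at 0.5 mg/kg i.v. and 2.5 mg/kg p.o., vehicle 1:1 PEG400/water. n=3, values given as mean ± SD.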
Data set [10] is described as follows: Negative allosteric modulation of human GluN1a/GluN2B receptor expressed in CHO cells assessed as inhibition of glutamate and glycine-induced calcium flux preincubated for 5 mins followed by glutamate and glycine addition and measured after 5 mins by calcium 5 dye based FLIPR assay. It counts as cell-based. In short, it runs like this: (§1)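 Tet-On CHO T-Rex cells expressing hGluN1a with GluN2A, 2B, 2C or 2D, plated at 20,000 cells/well and induced 24 h before the assay in the presence of ketamine. Cells loaded 1 h at room temperature with Calcium 5 dye, pH 7.4 HEPES buffer. Compound added 5 min, then glutamate (~EC80) plus 10 µM glycine for 5 min; FLIPR fluorescence normalized to control wells. Three independent runs in duplicate (two for some).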
In general terms: Calcium flux is commonly read through the fluorescence of an indicator in the cells.

The next data set concerns the target Cytochrome P450 3A4 (Homo sapiens, UniProt P08684). Kind of data set: Time-dependent inhibition of CYP3A4 in human liver microsomes at 10 uM using midazolam as substrate by LC-MS/MS analysis. It counts as ADME. The procedure, abridged: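 CYP3A4 time-dependent inhibition in human liver microsomes. The compound (0.4 to 10 μM) was tested with and without 30 min preincubation. IC50 was taken from percent activity remaining versus vehicle, averaged over two independent experiments. A >2-fold IC50 shift after preincubation was the threshold for time-dependent inhibition.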
In general terms: Liver microsomes are a subcellular fraction often used to study metabolism.

Data set [11] is described as follows: AUC (infinity) in monkey at 0.5 mg/kg, po by LC-MS/MS analysis. Type of data set: ADME, organism-based, Macaca mulatta. Details: route oral, time infinity, dose 0.5 mg/kg. To be noted: rhesus monkey, in vivo.
The nature of data set [12]: Ratio of Cmax in Sprague-Dawley rat at 250 mg/kg, po administered via gavage after 24 hrs using nanosuspension formulation by LC-MS/MS analysis to EC70 for ex vivo receptor occupancy at GluN2B in po dosed Sprague-Dawley rat assessed as 3-[3H] 1-(azetidin-1-yl)-2-[6-(4-fluoro-3-methyl-phenyl)pyrrolo[3,2-b]pyridin-1-yl]-ethanone labelling. Type of data set: ADME, organism-based.

Data set [13] is described as follows: AUC (infinity) in dog at 0.1 mg/kg, iv by LC-MS/MS analysis. Type of data set: ADME, organism-based, Canis lupus familiaris. The arrangement: time infinity, route intravenous, dose 0.1 mg/kg. To be noted: in vivo.
The nature of data set [14]: Ratio of Cmax in Sprague-Dawley rat at 250 mg/kg, po administered via gavage after 24 hrs using HPMC formulation by LC-MS/MS analysis to EC70 for ex vivo receptor occupancy at GluN2B in po dosed Sprague-Dawley rat assessed as 3-[3H] 1-(azetidin-1-yl)-2-[6-(4-fluoro-3-methyl-phenyl)pyrrolo[3,2-b]pyridin-1-yl]-ethanone labelling. Type of data set: ADME, organism-based.

Data set [15] in a line: AUC (0 to 24 hrs) in Sprague-Dawley rat at 250 mg/kg, po administered via gavage after 24 hrs using nanosuspension formulation by LC-MS/MS analysis. Type of data set: ADME, organism-based. Details: route oral, dose 250 mg/kg, time <=24. The conditions noted are these: in vivo. In short, it runs like this: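 Single oral gavage dose to male Sprague Dawley rats, 3 per dose level. Vehicles were a standard suspension in 5% HPMC (125, 250, 500 or 1000 mg/kg) or a nanosuspension (API:polymer 4:1), with stock diluted in vehicle on the day of dosing (100, 250 or 500 mg/kg). Blood was sampled at time points from 0.5 to 24 h.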

Data set [16] is described as follows: Negative allosteric modulation of human GluN1a/GluN2D receptor expressed in CHO cells assessed as inhibition of glutamate and glycine-induced calcium flux preincubated for 5 mins followed by glutamate and glycine addition and measured after 5 mins by calcium 5 dye based FLIPR assay. It counts as cell-based. The procedure, abridged:
as §1

A short description of data set [17]: Ratio of Cmax in Sprague-Dawley rat at 500 mg/kg, po administered via gavage after 24 hrs using nanosuspension formulation by LC-MS/MS analysis to EC70 for ex vivo receptor occupancy at GluN2B in po dosed Sprague-Dawley rat assessed as 3-[3H] 1-(azetidin-1-yl)-2-[6-(4-fluoro-3-methyl-phenyl)pyrrolo[3,2-b]pyridin-1-yl]-ethanone labelling. It counts as ADME, organism-based.

As usually defined, the half-life is how long it takes for the measured level to halve. In general, Tmax refers to the time from dosing to the highest level. In general, Cmax refers to the highest concentration seen after dosing. Usually bioavailability stands for the share of a dose that reaches the circulation, judged against a reference dose that is usually intravenous. In general, IC50 refers to the concentration that inhibits the measured activity by half. What is called AUC(0-inf) is total exposure, with the tail of the curve extrapolated. A word on the AUC(0-t): it is the area under the concentration-time curve up to a stated or last time point.

Some results are limits rather than exact numbers.

Cytochrome P450 2C9, sequence (P11712 whole entry, canonical isoform): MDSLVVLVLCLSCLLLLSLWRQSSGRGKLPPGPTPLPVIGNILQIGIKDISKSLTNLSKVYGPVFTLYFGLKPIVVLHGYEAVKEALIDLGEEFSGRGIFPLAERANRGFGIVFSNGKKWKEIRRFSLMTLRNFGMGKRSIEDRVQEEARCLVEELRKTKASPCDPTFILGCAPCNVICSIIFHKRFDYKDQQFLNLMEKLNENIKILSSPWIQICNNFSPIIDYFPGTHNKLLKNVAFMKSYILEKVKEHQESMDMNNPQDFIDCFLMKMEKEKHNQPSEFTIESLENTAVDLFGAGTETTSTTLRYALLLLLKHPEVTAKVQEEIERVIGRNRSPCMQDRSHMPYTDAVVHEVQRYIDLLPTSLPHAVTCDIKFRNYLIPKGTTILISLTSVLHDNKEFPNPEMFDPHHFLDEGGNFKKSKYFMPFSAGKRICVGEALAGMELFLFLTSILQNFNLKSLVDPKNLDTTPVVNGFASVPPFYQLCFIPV
Cytochrome P450 3A4, sequence (P08684 whole entry): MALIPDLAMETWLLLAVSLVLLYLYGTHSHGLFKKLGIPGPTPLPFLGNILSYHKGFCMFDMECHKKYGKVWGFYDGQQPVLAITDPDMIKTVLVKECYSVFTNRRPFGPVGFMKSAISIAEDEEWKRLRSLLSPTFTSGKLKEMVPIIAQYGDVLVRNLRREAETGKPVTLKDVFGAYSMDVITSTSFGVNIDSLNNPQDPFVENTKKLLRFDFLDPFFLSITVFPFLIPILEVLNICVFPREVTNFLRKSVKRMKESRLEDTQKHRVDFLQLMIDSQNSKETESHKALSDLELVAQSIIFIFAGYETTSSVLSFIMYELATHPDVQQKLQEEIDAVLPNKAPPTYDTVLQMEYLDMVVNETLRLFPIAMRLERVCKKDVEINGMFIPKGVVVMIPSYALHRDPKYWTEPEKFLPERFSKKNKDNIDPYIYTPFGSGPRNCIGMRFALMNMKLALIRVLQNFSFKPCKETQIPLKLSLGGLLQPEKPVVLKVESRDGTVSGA

In the case of `Cn1c(=O)n(CC(=O)N2CCC2)c2cc(-c3ccc(C(F)(F)F)s3)cnc21`, the half-life in data set [1] is 132 min. Further, in data set [2], the microsomal CLint at 1 µM was 5.4 µL/min/mg. Moreover, the Tmax in [3] stood at 30 min; in [9], 1.3 h. In data set [4], the peak level (Cmax) was 413 ng/mL. For the same compound, the Ratio is 13 in data set [5]; 6 in data set [7]; 17 in [12]; 8 in [14]; 26 in [17]. Moreover, the bioavailability in [6] was determined as 43%. In addition, the IC50 is above 50 µM against Cytochrome P450 2C9, 31 nM in [10] and above 10 µM in data set [16]. The Occ in data set [8] amounted to 76%. In addition, the TDI entry on Cytochrome P450 3A4 is given as “Not Active”. Also, the AUC(0-inf) is 385 ng·h/mL in [11] and 126 ng·h/mL in data set [13]. This compound yielded an AUC(0-t) in data set [15] of 86400 ng·h/mL.

Values taken from ChEMBL document CHEMBL4725355, “Design, Synthesis, and Preclinical Evaluation of 3-Methyl-6-(5-thiophenyl)-1,3-dihydro-imidazo[4,5-b]pyridin-2-ones as Selective GluN2B Negative Allosteric Modulators for the Treatment of Mood Disorders” (J Med Chem, 2020).
